According to ChEMBL document CHEMBL1153588, “DNA sequence selectivity of hairpin polyamide turn units” (Bioorg Med Chem Lett, 2009):

Columns and labels:
Type in all cases: nucleic-acid assay
[1] = tested on: Nucleic Acid; assay: Binding affinity to 11mer DNA duplex 5'-CTATGGTAGAC-3' assessed as change in melting temperature by spectroscopic analysis
How it was run: (§1)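 Duplex melting temperatures were measured on a spectrophotometer with a thermo-controlled cell holder in 10 mM sodium cacodylate buffer.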

[2] = tested on: Nucleic Acid; assay: Binding affinity to 5'-ATGGTG-3' in Escherichia coli pCDMF6 by DNase1 foot-printing titration method
How it was run: (§2)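 The plasmid target was built by ligating an annealed synthetic oligonucleotide pair carrying the tandem match sites. A primer was 5'-end-labelled with ³²P, and binding was measured by DNase I footprinting titrations.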

[3] = tested on: Nucleic Acid; assay: Binding affinity to 5'-ATGGTA-3' in Escherichia coli pCDMF6 by DNase1 foot-printing titration method; how it was run: as §2
[4] = tested on: Nucleic Acid; assay: Binding affinity to 5'-ATGGTTC-3' in Escherichia coli pCDMF6 by DNase1 foot-printing titration method; how it was run: as §2
[5] = tested on: Nucleic Acid; assay: Binding affinity to 5'-ATGGTT-3' in Escherichia coli pCDMF6 by DNase1 foot-printing titration method; how it was run: as §2
[6] = tested on: Nucleic Acid; assay: Binding affinity to 11mer DNA duplex 5'-CTCTGGCACAC-3' assessed as change in melting temperature by spectroscopic analysis; how it was run: as §1
[7] = tested on: Nucleic Acid; assay: Binding affinity to 11mer DNA duplex 5'-CTATGTTACCA-3' assessed as change in melting temperature by spectroscopic analysis; how it was run: as §1
[8] = tested on: Nucleic Acid; assay: Binding affinity to 11mer DNA duplex 5'-CTCTGTTACCA-3' assessed as change in melting temperature by spectroscopic analysis; how it was run: as §1

Row | Structure (SMILES) | ΔTm [1] [°C] | Ka [2] [×10⁷ /M] | Ka [3] | Ka [4] [×10⁷ /M] | Ka [5] | further results
1 | CN(C)CCCNC(=O)CCNC(=O)c1cc(NC(=O)c2cc(NC(=O)c3cc(NC(=O)[C@H](N)CCNC(=O)c4cc(NC(=O)c5nc(NC(=O)c6nccn6C)cn5C)cn4C)cn3C)cn2C)cn1C | 14.7 | < 1 | 1.7 ×10⁹ /M | 3.9 | 1.6 ×10⁹ /M | –
2 | CC(=O)N[C@@H](CNC(=O)c1cc(NC(=O)c2nc(NC(=O)c3nccn3C)cn2C)cn1C)CC(=O)Nc1cc(C(=O)Nc2cc(C(=O)Nc3cc(C(=O)NCCC(=O)NCCCN(C)C)n(C)c3)n(C)c2)n(C)c1 | 12.2 | < 1 | 5.2 ×10⁹ /M | 8.9 | 2 ×10⁹ /M | –
3 | CN(C)CCCNC(=O)CCNC(=O)c1cc(NC(=O)c2cc(NC(=O)c3cc(NC(=O)[C@@H](F)CCNC(=O)c4cc(NC(=O)c5nc(NC(=O)c6nccn6C)cn5C)cn4C)cn3C)cn2C)cn1C | 7.9 | – | – | – | – | –
4 | CN(C)CCCNC(=O)CCNC(=O)c1cc(NC(=O)c2cc(NC(=O)c3cc(NC(=O)CCCNC(=O)c4cc(NC(=O)c5nc(NC(=O)c6nccn6C)cn5C)cn4C)cn3C)cn2C)cn1C | 9.2 | < 1 | 2 ×10⁸ /M | < 1 | 2.1 ×10⁸ /M | –
5 | CN(C)CCCNC(=O)CCNC(=O)c1cc(NC(=O)c2cc(NC(=O)c3nc(NC(=O)C[C@H](N)CNC(=O)c4cc(NC(=O)c5nc(NC(=O)c6nccn6C)cn5C)cn4C)cn3C)cn2C)cn1C | – | – | – | – | – | ΔTm [6]: 6 °C
6 | CN(C)CCCNC(=O)CCNC(=O)c1cc(NC(=O)c2cc(NC(=O)c3cc(NC(=O)[C@H](N)CCNC(=O)c4cc(NC(=O)c5cc(NC(=O)c6nccn6C)cn5C)cn4C)cn3C)cn2C)cn1C | – | – | – | – | – | ΔTm [7]: 15.9 °C; ΔTm [8]: 10.9 °C
7 | CN(C)CCCNC(=O)CCNC(=O)c1cc(NC(=O)c2cc(NC(=O)c3cc(NC(=O)C[C@@H](N)CNC(=O)c4cc(NC(=O)c5cc(NC(=O)c6nccn6C)cn5C)cn4C)cn3C)cn2C)cn1C | – | – | – | – | – | ΔTm [7]: 18 °C; ΔTm [8]: 13 °C
8 | CC(=O)N[C@H](CCNC(=O)c1cc(NC(=O)c2nc(NC(=O)c3nccn3C)cn2C)cn1C)C(=O)Nc1cc(C(=O)Nc2cc(C(=O)Nc3cc(C(=O)NCCC(=O)NCCCN(C)C)n(C)c3)n(C)c2)n(C)c1 | 10.1 | < 1 | 2.1 ×10⁸ /M | < 1 | 3.2 ×10⁸ /M | –
9 | CN(C)CCCNC(=O)CCNC(=O)c1cc(NC(=O)c2cc(NC(=O)c3cc(NC(=O)[C@H](O)CCNC(=O)c4cc(NC(=O)c5nc(NC(=O)c6nccn6C)cn5C)cn4C)cn3C)cn2C)cn1C | 10 | – | – | – | – | –
10 | CN(C)CCCNC(=O)CCNC(=O)c1cc(NC(=O)c2cc(NC(=O)c3cc(NC(=O)C[C@H](N)CNC(=O)c4cc(NC(=O)c5cc(NC(=O)c6nccn6C)cn5C)cn4C)cn3C)cn2C)cn1C | – | – | – | – | – | ΔTm [7]: 17 °C; ΔTm [8]: 11.6 °C
11 | CN(C)CCCNC(=O)CCNC(=O)c1cc(NC(=O)c2cc(NC(=O)c3nc(NC(=O)C[C@@H](N)CNC(=O)c4cc(NC(=O)c5nc(NC(=O)c6nccn6C)cn5C)cn4C)cn3C)cn2C)cn1C | – | – | – | – | – | ΔTm [6]: 6.7 °C
12 | CN(C)CCCNC(=O)CCNC(=O)c1cc(NC(=O)c2cc(NC(=O)c3cc(NC(=O)[C@H](F)CCNC(=O)c4cc(NC(=O)c5nc(NC(=O)c6nccn6C)cn5C)cn4C)cn3C)cn2C)cn1C | 8.3 | – | – | – | – | –
13 | CN(C)CCCNC(=O)CCNC(=O)c1cc(NC(=O)c2cc(NC(=O)c3cc(NC(=O)C[C@@H](N)CNC(=O)c4cc(NC(=O)c5nc(NC(=O)c6nccn6C)cn5C)cn4C)cn3C)cn2C)cn1C | 14.9 | < 1 | 1.8 ×10⁹ /M | 5 | 3.3 ×10⁹ /M | –
14 | CN(C)CCCNC(=O)CCNC(=O)c1cc(NC(=O)c2cc(NC(=O)c3cc(NC(=O)[C@@H](O)CCNC(=O)c4cc(NC(=O)c5nc(NC(=O)c6nccn6C)cn5C)cn4C)cn3C)cn2C)cn1C | 5.8 | – | – | – | – | –
15 | CN(C)CCCNC(=O)CCNC(=O)c1cc(NC(=O)c2cc(NC(=O)c3cc(NC(=O)C[C@H](N)CNC(=O)c4cc(NC(=O)c5nc(NC(=O)c6nccn6C)cn5C)cn4C)cn3C)cn2C)cn1C | 14.7 | < 1 | 1.3 ×10⁹ /M | 6 | 1.1 ×10⁹ /M | –
16 | CN(C)CCCNC(=O)CCNC(=O)c1cc(NC(=O)c2cc(NC(=O)c3nc(NC(=O)[C@H](N)CCNC(=O)c4cc(NC(=O)c5nc(NC(=O)c6nccn6C)cn5C)cn4C)cn3C)cn2C)cn1C | – | – | – | – | – | ΔTm [6]: 8.3 °C
